Published values collected from several papers.
Compare with care: the assays were run in different laboratories.
Read-out: cell growth or viability

Compound | cell line | technique | time | IC50
C=CCNC1=C2C[C@@H](C)C[C@H](OC)[C@H](O)[C@@H](C)/C=C(\C)[C@H](OC(N)=O)[C@@H](OC)/C=C\C=C(/C)C(=O)NC(=CC1=O)C2=O | A-431 | MTT |  | 0.067 µM
C=CC(=O)Nc1cc(Nc2nccc(-c3cn(C)c4ccccc34)n2)c(OC)cc1N(C)CCN(C)C | A-431 | ATP luminescence | 72 h | 0.249 µM
COC(=O)CN=c1scc(-c2ccccc2)n1-c1ccccc1[N+](=O)[O-] | PANC-03-27 | MTT | 72 h | 25.5 µM
COc1cc([C@@H]2c3cc4c(cc3[C@@H](O[C@@H]3O[C@@H]5CO[C@@H](C)O[C@H]5[C@H](O)[C@H]3O)[C@H]3COC(=O)[C@H]23)OCO4)cc(OC)c1O | CCD-18Co | MTS | 72 h | 40.3 µM
COC(=O)CN=c1scc(-c2ccccc2)n1-c1ccc(C)cc1 | PANC-03-27 | MTT | 72 h | 10.8 µM
CC[C@@H](C)[C@H](N)C(=O)N1Cc2ccccc2C1 | TF-1 | ATP luminescence | 48 h | > 60 µM
COc1cc(-c2ncn(/C=C\C(=O)OC(C)C)n2)cc(C(F)(F)F)c1 | SKNO-1 |  | 72 h | 0.058 µM
[Cl-].[Cl-].[Ti+4].c1cc[cH-]c1.c1cc[cH-]c1 | HEK-293T | XTT | 24 h | > 200 µM
Cc1ccc2nc(-c3ccccc3O)[nH]c2c1 | HepG2 | MTT | 48 h | 26.1 µM
O=C(c1cc(O)c(O)c(O)c1)c1cc2ccccc2o1 | HEK-293T | ATP luminescence | 24 h | 1.3 µg/mL
CC(C)C[C@H](NC(=O)[C@H](Cc1ccccc1)NC(=O)c1cnccn1)B(O)O | NCI-H292 | ATP luminescence |  | 0.0093 µM
COc1ccc(C[C]2([Ti+2][C]3(Cc4ccc(OC)cc4)C=CC=C3)C=CC=C2)cc1.[Cl-].[Cl-] | HEK-293T | XTT | 24 h | > 200 µM
O=CC[C@@H](O)[C@H](O)[C@H](O)CO | A-431 | MTT | 3 h | > 6000 µM
CC(=O)Oc1ccc2c(c1)C(C)=CC(C)(C)N2Cc1ccccc1 | Huh-7 | MTT | 72 h | 25 µM
COC(=O)CN=c1scc(-c2ccccc2)n1-c1ccccc1C | PANC-03-27 | MTT | 72 h | > 100 µM
COc1cc(Nc2nccc(-c3cnn4nc(OC)ccc34)n2)cc(C(F)(F)F)c1 | NCI-H2009 | ATP luminescence |  | 0.71 µM

Compound | cell line | technique | time | IC50
COc1ccc(Oc2ccccc2NC(=O)CNC(=O)c2cccc3ccccc23)cc1 | SK-N-AS |  |  | 0.091 µM
Cc1cc(Nc2ncc(Cl)c(Nc3ccccc3S(=O)(=O)C(C)C)n2)c(OC(C)C)cc1C1CCNCC1 | human Myoblast |  | 72 h | 1.84 µM
COc1cccc(Oc2ccccc2NC(=O)CNC(=O)c2cccc3ccccc23)c1 | SK-N-AS |  |  | 0.125 µM
COc1cc2nccc(Oc3ccc(NC(=O)C4(C(=O)Nc5ccc(F)cc5)CC4)cc3)c2cc1OC | human Myoblast |  | 72 h | 0.14 µM
N[C@@H](CC(=O)N1CCN(C(c2ccc(F)cc2)c2ccc(F)cc2)CC1)C(=O)N1Cc2ccccc2C1 | TF-1 | ATP luminescence | 48 h | 28.8 µM
CC(=O)CC(=O)[c-]1cccc1.[Fe+2].c1cc[cH-]c1 | PNT2 | MTT | 96 h | > 100 µM
CCCCNS(=O)(=O)c1ccc(-c2ccc3oc(C(=O)c4cc(O)c(O)c(O)c4)cc3c2)cc1 | HEK-293T | ATP luminescence | 24 h | 15 µg/mL
Clc1ccc(-c2nc3ccccc3[nH]2)cc1Cl | HepG2 | MTT | 48 h | 7.45 µM
C[C@H]1Oc2cc(cnc2N)-c2c(nn(C)c2C#N)CN(C)C(=O)c2ccc(F)cc21 | A-431 |  |  | > 10 µM
COC(=O)CN=c1scc(-c2ccccc2)n1-c1ccc(OC)cc1 | PANC-03-27 | MTT | 72 h | 11.5 µM
O=C(CNC(=O)c1cccc2ccccc12)Nc1ccccc1Oc1ccc(O)cc1 | SK-N-AS |  |  | 0.156 µM
O=C(O)c1ccc(NC(=O)c2cc3cc(Cl)ccc3[nH]2)cc1 | SK-N-BE(2)-C | MTT |  | 21 µM
C[C@@H](Oc1cc(-c2cnn(C3CCNCC3)c2)cnc1N)c1c(Cl)ccc(F)c1Cl | human Myoblast |  | 72 h | 1.84 µM
O=C(Nc1cccc(CO)c1)c1c[nH]c2ccc(Cl)cc12 | SK-N-BE(2)-C | MTT |  | 14 µM
O=C1/C(=C/c2cc(O)c(O)c(O)c2)Oc2ccccc21 | HEK-293T | ATP luminescence | 24 h | 23 µg/mL
